This is an account of results in ChEMBL document CHEMBL4513216, “Probing the Open Global Health Chemical Diversity Library for Multistage-Active Starting Points for Next-Generation Antimalarials” (ACS Infect Dis, 2020).

Each structure is given as a SMILES string.

The data set can be described thus: Toxicity liver stage against HepG2, at 10uM. Set-up: test concentration 10 uM, cell line HepG2-A16-CD81EGFP. To be noted: human, HepG2-A16-CD81EGFP cells; read-out: INHIBITION
The format is cell-based. The gist of the method:
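Uninfected HepG2-A16-CD81EGFP cells, 3 × 10^3 per well, 1536-well, plated on prespotted compound at 10 μM final, parasite-free screening media added to match infected plates; puromycin 10 μM positive, DMSO 0.5% negative; run in parallel with 48 h PbLuc assay at 37 °C, 5% CO2; viability by CellTiter-Glo luminescence, normalized to controls.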

In the case of `CNS(=O)(=O)c1cc(C(=O)NC2COc3ccccc32)cc(C)c1C` (configuration not stated), the cytotoxicity at 10 µM was -1.51%.

Turning to `CN1CC(C(=O)NCc2cccnc2OCC(F)(F)F)CC1=O` (configuration not stated), the cytotoxicity at 10 µM was -6.6%. The value for `O=C(NCc1ccc2c(c1)OCCO2)N1CCC(CO)CC1` was -4.62%; that for `CCc1nc(CN2CCCC(Cn3nc(C)nc3C)C2)no1` (configuration not stated) was -2.68%; that for `Cc1cc(N2CCOCC(Cc3ccc4[nH]ccc4c3)C2)ncn1` (configuration not stated) was -3.77%. On to `COc1ccc2nc(C[C@@H]3C[C@@H](C(C)C)[C@H](CN)C=C3C)[nH]c2n1`, for which the cytotoxicity at 10 µM is 3.38%. The value for `CNc1ncc(C(=O)N2CCOC(C(=O)Nc3ccccc3)C2)cn1` (configuration not stated) was -4.35%; that for `CN(C)C1Cc2ccccc2N(S(=O)(=O)c2ccccc2C#N)C1` (configuration not stated) was 0.71%; that for `CC(=O)N1CCCC1c1cc(N2CCN(C3CCCC3)CC2)cc(C)n1` (configuration not stated) was 1.18%. The value for `CC(C)NC(=O)O[C@H]1COCCN(c2nc3ccccc3s2)C1` was -1.27%; that for `CCN1CCN(C(=O)c2cccn2Cc2ccccc2)CC1` was -12.3%. The value for `O=C(Cn1ccc2ncccc2c1=O)N1CCCCC1` was -7%; that for `O=C(c1ccc(S(=O)(=O)NCCc2ccccn2)cc1)N1CCCC1` was 13.2%.

For `CC(NC(=O)NCCOc1ccc(F)c(F)c1)c1nncn1C` (configuration not stated), the cytotoxicity at 10 µM was -0.192%. The value for `CC(=O)N1[C@H](Cn2cncn2)C[C@@H]2CN(C(=O)NC3CC3)CC[C@@H]21` was -5.16%; that for `OC(COc1ccccc1)CN1CCC(c2ccn[nH]2)CC1` (configuration not stated) was -3.76%; that for `CCC1(C(=O)O)CCCN(C(=O)c2ccc(O)c(Cl)c2)C1` (configuration not stated) was -8.87%. Consider `CC1(C(N)=O)CCCN(c2cnccn2)C1` (configuration not stated), for which the cytotoxicity at 10 µM is -17.8%. The value for `CCn1nc(-c2ccccc2F)ccc1=O` was 12.9%; that for `CN1CCN(S(=O)(=O)c2ncn(C)c2Cl)CC1` was 6.84%; that for `COc1ccccc1C(O)Cn1cc(C(=O)NCc2ccco2)nn1` (configuration not stated) was -6.03%. The value for `CC(NC(=O)NCCCOc1ccccc1F)c1nncn1C` (configuration not stated) was -8.77%; that for `CCSc1ncc(-c2cc(C3CCC3)nc(N)c2C#N)cn1` was 6.67%. The value for `CN(C)C(=O)N1CCc2c(CNc3ncccn3)cncc2C1` was -3.55%; that for `CCC(C)NC(=O)c1cc(S(=O)(=O)N2CCCC2)c(C)s1` (configuration not stated) was -2.6%.

Take `CN(C)C(=O)C1CCC2(CCNCC2)C1` (configuration not stated): the cytotoxicity at 10 µM turned out to be 8.59%.

Regarding `Cn1cc(CC(=O)N2CCCC(c3ccn[nH]3)C2)cn1` (configuration not stated), the cytotoxicity at 10 µM is -4.89%. The value for `COc1ccccc1NCc1cscn1` was -0.358%; that for `Cc1cccc2ncnc(N3CCOC(C)C3)c12` (configuration not stated) was 0.00648%. For `CC(=O)N1CCCC2(C1)CN(c1nncs1)CCO2` (configuration not stated), the cytotoxicity at 10 µM was -102%. Take `O=C1CC(CNc2cncc(Br)c2)c2ccccc2N1` (configuration not stated): the cytotoxicity at 10 µM is -5.19%.

Regarding `Cc1cnc(CNC(=O)[C@@H]2CC[C@@H]3[C@@H](CCN3Cc3ccco3)O2)cn1`, the cytotoxicity at 10 µM was 0.296%.

As to `Nc1nccnc1C1CN(C(=O)c2ccnnc2)CCO1` (configuration not stated), the cytotoxicity at 10 µM was determined as 9.48%. The value for `O=C(NC[C@H]1OC[C@@H](NCc2ccccn2)[C@@H]1O)N1CCOCC1` was 0.15%; that for `O=C1CC(c2ccccc2)C2(CCN(C(=O)c3ccncc3F)CC2)N1` (configuration not stated) was -76.9%. The value for `Cc1cc(C)n(CCN2CCC(N(C)Cc3noc(C4CC4)n3)C2)n1` (configuration not stated) was -2.92%; that for `CN(c1c(F)cccc1F)S(=O)(=O)c1cc2c(c(C(=O)O)c1)OCCO2` was -7.57%; that for `CC(=O)N1CCN(c2ccccc2CNc2cc(F)cc(F)c2)CC1` was 3.7%. The value for `Cc1ccc(C(=O)NCCCNS(C)(=O)=O)cc1C` was -1.66%; that for `Cc1cc(N(C)C)nc(C2COCCN2Cc2csc(C)n2)n1` (configuration not stated) was 1.75%.

With `CC(c1nc(C(C)(C)C)no1)S(=O)(=O)CC(=O)N(C)C` (configuration not stated), the cytotoxicity at 10 µM is -0.0515%. The value for `CNC(=O)C1Cc2ccccc2CN1CCCc1ccccc1` (configuration not stated) was 4.23%; that for `COc1cnc(C2(O)CCN(C(=O)c3ccco3)CC2)c(OC)n1` was -7.02%. The value for `CS(=O)(=O)NCCC(=O)N1CCCC1c1noc(C2CC2)n1` (configuration not stated) was -10.4%; that for `CCc1ccc(C(=O)O)cc1S(=O)(=O)Nc1ccc(F)c(C#N)c1` was -10.9%. The value for `Cc1ccnn1CCN1CCCC2(CCC(=O)N(C3CCCC3)C2)C1` (configuration not stated) was 5.93%; that for `COc1cc(N2CC[C@H](O)[C@@H]2Cc2cnn(C)c2)ncn1` was 1.72%; that for `O=S1(=O)C[C@@H]2[C@H](C1)N(Cc1ccc3ccccc3c1)CCN2CC1CC1` was 1.99%. With `O=C(CC1CCCO1)NCc1ccc(Br)cc1F` (configuration not stated), the cytotoxicity at 10 µM is 4.72%. The value for `Cc1ccc2c(c1)C(NCc1ncnn1C)CC2` (configuration not stated) was 6.32%; that for `CN1CCN(c2ccc(NS(=O)(=O)c3ccc(Cl)s3)cc2C(=O)O)CC1` was -1.08%; that for `CCNC(=O)NC(=O)CNc1cccc(C(=O)c2ccccc2)c1` was 3.18%.

For `Cc1cccnc1CN(C)C(C(=O)O)c1ccc(C(C)(C)C#N)cc1` (configuration not stated), the cytotoxicity at 10 µM turned out to be 0.566%. The value for `CN(Cc1nc(Cc2cccc(F)c2)no1)C1CCOCC1` was 2.79%; that for `CC1COCCN1C(=O)Cc1cc(Cl)c2c(c1)OCCCO2` (configuration not stated) was -1.43%; that for `COc1c(C)cnc(CNC(=O)CCOCc2ccccc2)c1C` was -4.31%. The value for `CC(C)CN(Cc1ccc(-n2cncn2)cc1)Cc1ccccn1` was 8.57%; that for `O=C1CCC2(CCN(CCSc3ccccc3)CC2)CN1CCCO` was 2.09%; that for `CN1C(=O)CC(C(=O)O)C12CCN(Cc1ccc(Cl)c(F)c1)CC2` (configuration not stated) was 2.91%. The value for `Nc1nccnc1C(=O)N(Cc1ccccc1O)CC1CCCO1` (configuration not stated) was -4.45%. For `Cc1cc(C(=O)Nc2ccc3c(ccn3CCN3CCOCC3)c2)on1`, the cytotoxicity at 10 µM is 4.29%. On to `CS(=O)(=O)NCc1nnc2n1CCN(Cc1ccccn1)C2`, for which the cytotoxicity at 10 µM is -75.5%. The value for `NC(=O)CCn1ccc(NC(=O)c2ccc(Br)o2)n1` was -1.39%; that for `COCCN1CCN(Cc2cccnc2)[C@H]2CS(=O)(=O)C[C@H]21` was 6.03%.

Regarding `O=C(NCCc1cccnc1)c1nc2c(s1)CCCN2C(=O)C1CC1`, the cytotoxicity at 10 µM is -91.5%.

With `O=C(c1ccc[nH]1)N1CCc2ncc(Cn3cccn3)n2CC1`, the cytotoxicity at 10 µM is -0.469%. The value for `CCN(c1ccc(C(=O)N2CCC(C)CC2)cc1)S(=O)(=O)CC` was 7.36%; that for `CCCC(=O)N1CCC(Nc2nc(O)cc(-c3ccsc3)n2)CC1` was 5.46%; that for `Cc1cc(C(=O)NS(C)(=O)=O)ccc1I` was 6.85%. The value for `O=C(CC[C@@H]1CCCN2CCCC[C@H]12)NCCc1nc(O)cc(O)n1` was -0.392%; that for `CC(C)Nc1nc(N2CCCC2)nc2c1CN(S(C)(=O)=O)CC2` was 2.69%; that for `Cc1nc(C(=O)N(C)CC2CC2)nn1-c1ccccc1C(C)C` was 5.38%.
